ChEMBL document CHEMBL3860061, “A Novel Parkinson's Disease Drug Candidate with Potent Anti-neuroinflammatory Effects through the Src Signaling Pathway” (J Med Chem, 2016)
Active and inactive are the calls of the source. The calls are words filed in the database; no cut-off is given here.

How the values were obtained:
[1] = target: Proto-oncogene tyrosine-protein kinase Src (Mus musculus) (UniProt P05480); assay: Inhibition of Src signaling pathway in mouse BV2 cells assessed as suppression of LPS-induced NO release at […] preincubated for 1 hr followed by LPS addition measured after 24 hrs relative to control by Griess assay; type: cell-based; settings: BV-2
Sequence of Proto-oncogene tyrosine-protein kinase Src (Mus musculus) (P05480 2-535 limits assumed): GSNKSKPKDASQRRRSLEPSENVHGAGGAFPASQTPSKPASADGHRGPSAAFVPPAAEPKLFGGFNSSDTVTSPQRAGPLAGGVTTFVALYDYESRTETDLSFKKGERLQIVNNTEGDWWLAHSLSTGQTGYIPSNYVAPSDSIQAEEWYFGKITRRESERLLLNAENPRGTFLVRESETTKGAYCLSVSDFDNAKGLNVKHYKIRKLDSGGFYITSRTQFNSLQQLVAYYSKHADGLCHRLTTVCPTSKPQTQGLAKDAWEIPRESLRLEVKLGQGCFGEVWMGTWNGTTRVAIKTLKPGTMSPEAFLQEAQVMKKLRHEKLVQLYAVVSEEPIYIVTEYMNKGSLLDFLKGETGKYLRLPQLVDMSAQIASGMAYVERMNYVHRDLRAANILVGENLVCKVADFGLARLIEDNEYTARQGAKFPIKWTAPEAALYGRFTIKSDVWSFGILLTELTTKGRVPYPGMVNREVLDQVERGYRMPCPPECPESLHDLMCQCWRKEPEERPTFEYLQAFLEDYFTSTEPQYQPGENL

[2] = target: Proto-oncogene tyrosine-protein kinase Src (Mus musculus, UniProt P05480); assay: Inhibition of Src in mouse BV2 cells assessed as suppression of LPS-induced NO release preincubated for 1 hr followed by LPS addition measured after 24 hrs by Griess assay; type: cell-based, BV-2
Sequence of Proto-oncogene tyrosine-protein kinase Src (P05480 2-535 limits assumed): as above
Summary of the method: (§1)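 BV-2 cells in DMEM/10% FBS, plated at 5×10^3 per well. After 24 h, treated at 100, 50, 10, 5, 1 and 0.1 µM; 1 h later LPS 300 ng/mL added. After another 24 h, nitrite in the medium measured by Griess assay.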

[3] = target: Proto-oncogene tyrosine-protein kinase Src (Mus musculus) (UniProt P05480); assay: Inhibition of Src signaling pathway in mouse BV2 cells assessed as suppression of LPS-induced NO release at 0.1 to 100 uM preincubated for 1 hr followed by LPS addition measured after 24 hrs relative to control by Griess assay; type: cell-based; settings: BV-2; summary of the method: as §1
[4] = target: Proto-oncogene tyrosine-protein kinase Src (Rattus norvegicus) (UniProt Q9WUD9); assay: Inhibition of Src in Sprague-Dawley rat primary mixed mesecephalic neuron/glial cells assessed as suppression of LPS-induced TNFalpha expression at 10 uM preincubated for 1 hr followed by LPS challenge measured after 5 hrs by ELISA
Sequence of Proto-oncogene tyrosine-protein kinase Src (Rattus norvegicus) (Q9WUD9 2-536 limits assumed): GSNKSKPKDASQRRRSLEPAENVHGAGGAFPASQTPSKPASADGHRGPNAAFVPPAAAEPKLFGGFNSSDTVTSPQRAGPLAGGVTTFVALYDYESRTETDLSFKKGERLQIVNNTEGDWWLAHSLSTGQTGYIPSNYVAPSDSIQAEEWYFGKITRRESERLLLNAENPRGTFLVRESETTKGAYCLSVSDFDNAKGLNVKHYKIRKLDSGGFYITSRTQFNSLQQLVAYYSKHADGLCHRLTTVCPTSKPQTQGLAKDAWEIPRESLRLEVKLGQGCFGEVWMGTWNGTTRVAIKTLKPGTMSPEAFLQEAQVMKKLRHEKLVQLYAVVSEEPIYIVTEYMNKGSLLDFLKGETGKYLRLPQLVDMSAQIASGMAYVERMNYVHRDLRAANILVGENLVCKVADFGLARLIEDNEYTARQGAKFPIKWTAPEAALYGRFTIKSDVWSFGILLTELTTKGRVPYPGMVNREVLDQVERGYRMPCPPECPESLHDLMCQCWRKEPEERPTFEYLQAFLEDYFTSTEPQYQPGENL
Summary of the method: (§2)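 Mixed mesencephalic neuron/glia cultures from E14 Sprague-Dawley rats, used at 7 days. Agent at 10 µM added 1 h before LPS 100 ng/mL; IL-1β and TNF-α in medium measured by ELISA after 5 h, n = 6.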

[5] = target: Proto-oncogene tyrosine-protein kinase Src (Rattus norvegicus) (UniProt Q9WUD9); assay: Inhibition of SRC in Sprague-Dawley rat primary mixed mesecephalic neuron/glial cells assessed as protection against LPS-induced dopaminergic neuro-toxicity by measuring TH expression at 10 uM preincubated for 1 hr followed by LPS challenge measured after 7 days by Western blot analysis
Summary of the method: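 Mixed mesencephalic neuron/glia cultures from E14 Sprague-Dawley rats, used at 7 days. Agent at 10 µM added 1 h before LPS 100 ng/mL; TH measured by Western blot after 7 days, n = 4.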

[6] = target: Proto-oncogene tyrosine-protein kinase Src (Rattus norvegicus) (UniProt Q9WUD9); assay: Inhibition of Src in Sprague-Dawley rat primary mixed mesecephalic neuron/glial cells assessed as suppression of LPS-induced microglia activation by measuring Iba-1 expression at 10 uM preincubated for 1 hr followed by LPS challenge measured after 24 hrs
[7] = target: Proto-oncogene tyrosine-protein kinase Src (Rattus norvegicus) (UniProt Q9WUD9); assay: Inhibition of Src in Sprague-Dawley rat primary mixed mesecephalic neuron/glial cells assessed as suppression of LPS-induced IL-1beta expression at 10 uM preincubated for 1 hr followed by LPS challenge measured after 5 hrs by ELISA; summary of the method: as §2
[8] = Drug uptake in ICR mouse plasma at 50 mg/kg, ig after 5 mins by LC/MS/MS analysis; type: ADME, organism-based; settings: in vivo, po
[9] = AUC (0 to infinity) in ICR mouse blood at 50 mg/kg, ig up to 8 hrs by LC/MS/MS analysis; type: ADME, organism-based; set-up: dose 50 mg/kg, route […], time infinity; settings: in vivo, po
Summary of the method: (§3)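 Male ICR mice (22–25 g), fasted 16 h, single intragastric dose of 50 mg/kg. Blood and brain sampled at 5, 15, 30 min and 1, 2, 4, 8 h after decapitation. Plasma spun 4000 rpm 5 min; brain homogenised in saline and spun. Extracts run by LC/MS/MS on C18 columns at 30 °C, isocratic 70% acetonitrile (1% TFA)/30% water, 0.2 mL/min. Mean ± SD, n = 6.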

[10] = AUC (0 to infinity) in ICR mouse brain at 50 mg/kg, ig up to 8 hrs by LC/MS/MS analysis; type: ADME, organism-based; set-up: dose 50 mg/kg, route […], time infinity; settings: in vivo, po, BLD = below limit of detection; summary of the method: as §3
[11] = Half life in ICR mouse blood at 50 mg/kg, ig up to 8 hrs by LC/MS/MS analysis; type: ADME, organism-based; settings: po; summary of the method: as §3
[12] = Cmax in ICR mouse brain at 50 mg/kg, ig up to 8 hrs by LC/MS/MS analysis; type: ADME, organism-based; set-up: dose 50 mg/kg, route […]; settings: in vivo, po, BLD = below limit of detection; summary of the method: as §3
[13] = Cmax in ICR mouse blood at 50 mg/kg, ig up to 8 hrs by LC/MS/MS analysis; type: ADME, organism-based; set-up: dose 50 mg/kg, route […]; settings: po; summary of the method: as §3
Mus musculus [14] = assay: Hepatotoxicity in ICR mouse at 1000 mg/kg administered through oral gavage for 14 consecutive days; type: toxicity, organism-based; settings: in vivo
Summary of the method: (§4)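 Mice dosed by oral gavage at 250, 500 and 1000 mg/kg for 14 consecutive days. General condition monitored throughout; liver and kidney clinical chemistry assessed.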

Mus musculus [15] = assay: Nephrotoxicity in ICR mouse at 1000 mg/kg administered through oral gavage for 14 consecutive days; type: toxicity, organism-based; settings: in vivo; summary of the method: as §4
[16] = target: Voltage-gated inwardly rectifying potassium channel KCNH2 (Homo sapiens, UniProt Q12809); assay: Inhibition of human ERG by whole cell voltage clamp assay
Sequence of Voltage-gated inwardly rectifying potassium channel KCNH2 (Q12809 whole entry): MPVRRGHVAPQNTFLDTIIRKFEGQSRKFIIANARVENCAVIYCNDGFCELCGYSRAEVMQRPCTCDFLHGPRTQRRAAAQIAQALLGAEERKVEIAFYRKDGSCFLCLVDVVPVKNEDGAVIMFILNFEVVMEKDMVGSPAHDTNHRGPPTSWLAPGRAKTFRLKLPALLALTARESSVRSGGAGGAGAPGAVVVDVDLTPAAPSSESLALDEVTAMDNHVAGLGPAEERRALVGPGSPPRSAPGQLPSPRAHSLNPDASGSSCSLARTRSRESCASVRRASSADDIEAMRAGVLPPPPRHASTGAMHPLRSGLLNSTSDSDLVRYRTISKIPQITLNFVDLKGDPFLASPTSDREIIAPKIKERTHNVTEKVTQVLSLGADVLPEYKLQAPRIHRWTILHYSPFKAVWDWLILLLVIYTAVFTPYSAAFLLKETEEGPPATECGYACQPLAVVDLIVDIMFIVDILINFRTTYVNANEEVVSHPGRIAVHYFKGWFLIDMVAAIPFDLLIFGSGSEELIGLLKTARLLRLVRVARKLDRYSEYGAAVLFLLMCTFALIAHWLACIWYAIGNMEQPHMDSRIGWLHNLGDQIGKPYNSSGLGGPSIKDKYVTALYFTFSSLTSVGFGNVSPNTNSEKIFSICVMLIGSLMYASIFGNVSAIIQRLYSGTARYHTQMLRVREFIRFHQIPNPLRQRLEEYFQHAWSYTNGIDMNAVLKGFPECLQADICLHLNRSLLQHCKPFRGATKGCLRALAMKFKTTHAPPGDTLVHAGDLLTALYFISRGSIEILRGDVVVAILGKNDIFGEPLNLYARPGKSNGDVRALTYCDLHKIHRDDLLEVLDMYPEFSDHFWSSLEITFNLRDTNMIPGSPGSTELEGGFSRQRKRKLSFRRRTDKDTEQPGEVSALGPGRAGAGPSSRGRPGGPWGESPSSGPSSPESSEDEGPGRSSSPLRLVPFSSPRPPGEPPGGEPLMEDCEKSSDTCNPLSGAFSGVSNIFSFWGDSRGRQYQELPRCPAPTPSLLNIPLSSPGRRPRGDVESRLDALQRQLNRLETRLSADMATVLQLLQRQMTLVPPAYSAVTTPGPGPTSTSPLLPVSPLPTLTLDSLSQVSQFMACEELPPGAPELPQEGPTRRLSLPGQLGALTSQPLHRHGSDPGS
Summary of the method: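 Whole-cell voltage clamp. Internal solution: KCl 130 mM, MgCl2 1 mM, EGTA 5 mM, ATP-Mg 5 mM, HEPES 10 mM, pH 7.2. Bath: NaCl 137, CaCl2 1.8, KCl 4, MgCl2 1, glucose 5, HEPES 10 mM, pH 7.4. From a holding potential of −70 mV, 2-s steps to 50 mV in 10 mV increments every 15 s; tail current recorded on a 2-s step from +50 to −40 mV.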

[17] = Toxicity in ICR mouse assessed as mortality administered through oral gavage; type: organism-based; settings: in vivo

Row | SMILES | IC50 [2] [µM] | further results
1 | CC(C)CC(=O)c1c(O)cc(O)cc1OC[C@@H](O)CNC(C)C |  | inhibition [1]: < 50%
2 | CC(C)CC(=O)c1c(O)cc(O)cc1OC[C@H](O)CNC(C)(C)C | 37.3 | 
3 | CC(C)CC(=O)c1c(O)cc(O)cc1OC[C@@H](O)CNC(C)(C)C | 24.1 | 
4 | COc1cc(OC)c(CN[C@@H](CC(=O)O)C(=O)O)c(OC)c1 | 14.4 | inhibition [3]: Active
5 | CC(C)CC(=O)c1ccc(O)cc1 | 90.7 | 
6 | COc1ccc(C(=O)CC(C)C)c(OC[C@H](O)CNC(C)C)c1 | 40.9 | 
7 | COc1cc(OC)c(C(=O)CN2CCCCC2)c(OC)c1 | 24.9 | 
8 | COc1cc(OC)c(C(=O)CC(C)C)c(OC[C@H](O)CNC(C)(C)C)c1 |  | inhibition [1]: < 50%
9 | COc1cc(OC)c(C(=O)CC(C)C)c(OC[C@@H](O)CNC(C)(C)C)c1 | 11.2 | 
10 | COc1cc(OC)c(CN[C@@H](Cc2ccccc2)C(=O)O)c(OC)c1 |  | inhibition [1]: < 50%
11 | COc1cc(OC)c(CNC(C)C)c(OC)c1 |  | inhibition [1]: < 50%
12 | COc1cc(OC)c(C(=O)CN2CCOCC2)c(OC)c1 | 32.4 | 
13 | COc1ccc(C(=O)CC(C)C)c(OCC(O)CNC(C)(C)C)c1 (stereo not given) | 138 | 
14 | CC(C)CC(=O)c1c(O)cc(O)cc1OCC(O)CNC(C)(C)C (stereo not given) | 21.7 | 
15 | CC(C)CC(=O)c1c(O)cc(O)cc1OCc1c(-c2ccccc2)no[n+]1[O-] | 8.5 | inhibition [4]: Active; inhibition [5]: Active; inhibition [6]: Active; inhibition [7]: Active; Drug uptake [8]: Active
16 | CCCCNC(=O)c1c(O)cc(O)cc1O | 37.1 | 
17 | COc1cc(OC)c(CN[C@@H](Cc2cnc[nH]2)C(=O)O)c(OC)c1 |  | inhibition [1]: < 50%
18 | O=C(CCCN1CCCCC1)c1c(O)cc(O)cc1O | 182 | 
19 | COc1cc(OC)c(C(=O)CC(C)C)c(OCC(O)CNC(C)(C)C)c1 (stereo not given) | 75 | 
20 | CC(C)CC(=O)c1c(O)cc(O)cc1O | 50.6 to 50.7 | 
21 | COc1cc(OC)c(C(=O)CC(C)C)c(OCC(O)CNC(C)C)c1 (stereo not given) | 84.8 | 
22 | COc1cc(OC)c(C(=O)CN2CCN(C)CC2)c(OC)c1 | 95.3 | 

Row | SMILES | IC50 [2] [µM] | further results
23 | CC(C)NC(=O)c1c(O)cc(O)cc1O | 92.6 | 
24 | CC(=O)c1c(O)cc(O)cc1O [2,4,6-TRIHYDROXYACETOPHENONE] | 195 | 
25 | O=C(CCCN1CCN(c2cccc(Cl)c2)CC1)c1c(O)cc(O)cc1O |  | inhibition [1]: < 50%
26 | COc1cc(OC)c(C(=O)CC(C)C)c(OC[C@@H](O)CNC(C)C)c1 | 138 | 
27 | COc1ccc(C(=O)CC(C)C)c(OCC(O)CNC(C)C)c1 (stereo not given) |  | inhibition [1]: < 50%
28 | COc1cc(OC)c(C(=O)CC(C)C)c(OC[C@H](O)CNC(C)C)c1 | 41.3 | 
29 | CC(C)CC(=O)c1c(O)cc(O)cc1OCC(O)CNC(C)C (stereo not given) | 74 | 
30 | COc1cc(OC)c(CN[C@@H](CCC(=O)O)C(=O)O)c(OC)c1 | 8.4 | AUC [9]: 3195.1 µg·L·h; inhibition [4]: Active; inhibition [5]: Active; inhibition [3]: Active; inhibition [6]: Active; AUC [10]: Bld; half-life [11]: 1.1 h; Cmax [12]: Bld; inhibition [7]: Active; Drug uptake [8]: Active; Cmax [13]: 1640 ng/mL
31 | COc1ccc(C(=O)CC(C)C)c(O)c1 | 113 | 
32 | COc1cc(OC)c(CN[C@@H](C)C(=O)O)c(OC)c1 | 39.1 | 
33 | COc1cc(O)cc(O)c1C(=O)CC(C)C | 5.8 | inhibition [4]: Active; inhibition [5]: Active; Activity (Mus musculus [14]): Toxic; Activity (Mus musculus [15]): Toxic; inhibition [6]: Active; inhibition (INH) [16]: Active; LD50 [17]: 2000 mg/kg; inhibition [7]: Active; Drug uptake [8]: Active
34 | COc1cc(OC)c(C(=O)CC(C)C)c(OC)c1 | 11.1 | 
35 | COc1ccc(C(=O)CC(C)C)c(OC[C@@H](O)CNC(C)C)c1 | 25.6 | 
36 | COc1cc(/C=C/C(=O)CC(=O)/C=C/c2ccc(O)c(OC)c2)ccc1O [CURCUMIN] | 2.2 | 
37 | CCN1CCN(CC(=O)c2c(OC)cc(OC)cc2OC)CC1 | 22.7 | 
38 | CCCCC(=O)c1c(O)cc(O)cc1O | 11.2 | 
39 | COc1cc(OC)c(CNCC(=O)O)c(OC)c1 |  | inhibition [1]: < 50%
40 | COc1ccc(C(=O)CC(C)C)c(OC[C@@H](O)CNC(C)(C)C)c1 | 53.8 | 
41 | CN(CCCC(=O)c1c(O)cc(O)cc1O)C1CCCCC1 | 54.8 | 
42 | COc1ccc(C(=O)CC(C)C)c(OC[C@H](O)CNC(C)(C)C)c1 | 28.2 | 
43 | COc1cc(O)c(C(=O)CC(C)C)c(OC)c1 | 51.5 | 
44 | CC(C)CC(=O)c1c(O)cc(O)cc1OC[C@H](O)CNC(C)C |  | inhibition [1]: < 50%
